The entries come from a sample that favours hits as a whole.
STK33 inh: inhibitors of purified STK33 kinase, primary screen, biochemical, ADP-Glo luminescence, homogeneous, cell-free; hit rate 0.073% among 320,000; MBP phosphorylation; Serine/threonine-protein kinase 33 (Homo sapiens), Q9BYT3; inhibition, % at 10 µM; AID 2661, 2010;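 active = inhibition at or above 25%, using the most active replicate where run in duplicate; inactive = inhibition below 25%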
GSK3 alpha inh: blockers of GSK3A enzyme activity – biochemical, luminescence, cell-free homogeneous, HTS, primary screen; hit rate 0.1% among 320,000; GSK-3 alpha kinase, ADP-Glo luminescence, 60 min; Glycogen synthase kinase-3 alpha (Homo sapiens), P49840; inhibition, % at 10 µM;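 active = more than half of replicates show inhibition above 20%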;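 also: GST-tagged GSK-3 alpha with peptide substrate and 25 µM ATP; 0% = DMSO neutral wells and 100% = GW8510 positive control wells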
Dyrk1A ADPGlo: rat Dyrk1A kinase inhibitors, primary screen, biochemical, single point, plate reader; Dual specificity tyrosine-phosphorylation-regulated kinase 1A (Rattus norvegicus), Q63470; ADP-Glo luminescence, NFATc1 peptide; inhibition, % at 12.5 µM; hit rate 0.43% among 310,000; AID 504441, 2011; in the data active = inhibition above about 50%;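 also: plate controls were vehicle with enzyme for no effect and no enzyme for full effect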
GSK3beta inhib: human GSK3beta kinase inhibitors, primary screen, biochemical, cell-free homogeneous, HTS. Glycogen synthase kinase-3 beta (Homo sapiens), P49841. GST-GSK3beta kinase, ADP-Glo luminescence, 60 min; hits give low values. activity score (negative = inhibition), % at 10 µM. hit rate 0.038% among 300,000;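 active = more than half of replicate wells score below -50%, meaning over 50% inhibition versus plate controls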;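 also: 0% = median DMSO wells and -100% = median GW8510 positive control wells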
Target sequence (P49841 whole entry, looked up): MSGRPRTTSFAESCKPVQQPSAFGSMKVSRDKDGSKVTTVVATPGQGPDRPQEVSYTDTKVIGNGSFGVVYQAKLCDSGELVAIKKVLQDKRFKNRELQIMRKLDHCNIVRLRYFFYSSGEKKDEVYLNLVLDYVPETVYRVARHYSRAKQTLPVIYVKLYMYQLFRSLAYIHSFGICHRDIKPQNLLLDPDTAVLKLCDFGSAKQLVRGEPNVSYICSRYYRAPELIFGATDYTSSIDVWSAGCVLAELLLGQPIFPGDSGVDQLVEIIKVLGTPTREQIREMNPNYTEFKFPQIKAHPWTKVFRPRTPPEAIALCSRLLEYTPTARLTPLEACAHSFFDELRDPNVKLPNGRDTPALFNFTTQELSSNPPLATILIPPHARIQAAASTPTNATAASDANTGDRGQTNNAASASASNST
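test system = GST-tagged human GSK3beta kinase, cell-free | reagent = 25 µM ATP with peptide substrate | dosing = one dose of 10 µM per compound | schedule = 60 min reaction, RT | detection = luminescent ADP-Glo measurement of ADP formed | control set = DMSO neutral wells and GW8510 at 20 µM as positive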
ADP-Glo artifact: ADP-Glo luciferase interference without Dyrk1A, dose response, artefact control for Dyrk1A inhibitor project, biochemical, luminescence, cherry-pick, set 02; ADP-Glo luciferase artifact assay, no Dyrk1A; AC50, µM (series often up to 12 µM), for inactives: at the highest dose activity change, negative = inhibition; 1,300 tested, under 10 active; shares compounds with Dyrk1A ADPGlo;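 active = fitted half-maximal dose AC50 no more than ten times the top valid tested dose, with luminescence dropping as dose rises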
The depositor's hits bear a star; nt = no result given.

SMILES	STK33 inh	GSK3 alpha inh	Dyrk1A ADPGlo	GSK3beta inhib	ADP-Glo artifact
COc1ccc(-n2c(O)c(C(C)=NCCCn3ccnc3)c(=O)[nH]c2=O)cc1	0	54*	6	1	nt
COC(=O)C1=C(c2ccc(F)cc2OCc2ccccc2)C[C@@H]2CC[C@H]1N2C(=O)NC1CC1	-1	-3	55*	nt	10%
CCn1nc(/C=C/c2ccccc2)nc2c(=O)n(C)c(=O)nc1-2	nt	nt	50*	-20	4%
CCN1C(=O)C(=C/C=C/c2ccco2)C(=O)N(CC)C1=S	3	-4	3	5	nt
Cc1[nH]nc2ccc(-c3cncc(OC[C@@H](N)Cc4c[nH]c5ccccc45)c3)cc12	nt	nt	92*	nt	9%
C1=NCCc2c1[nH]c1ccccc21	2	-2	8	2	nt
CC(=O)OC1CC[C@]2(C#N)[C@H]3CC[C@]4(C)[C@H](C5C=CC(=O)O5)CCC4(O)C3CCC2(O)C1 (some centres not stated)	0	-1	-3	3	nt
Cc1ccccc1-n1c(O)c(/C=C2/C(c3ccccc3)=Nc3ccccc32)c(=O)[nH]c1=O	0	-7	2	-1	nt
C/C(=N\NP(=S)(c1ccccc1)c1ccccc1)c1ccc(O)cc1O	0	-2	8	1	nt

High-throughput results as filed in PubChem.
